Tests used:
[1] = system: Human immunodeficiency virus 1; experiment: Antiviral activity against HIV1 HXB2 harboring K103N mutant reverse transcriptase infected in human MT4 cells after 5 days by MTT assay; type: functional, organism-based; conditions: Human immunodeficiency virus 1, HXB2, MT4, 120 h
Summary of the method: (§1)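 Mutant viruses were made by recombining the mutant PR-RT sequence into a PR-RT-deleted HIV-1 HXB2 proviral clone. MT4 cells were grown in RPMI 1640 with 10% FCS and antibiotics. Virus at 200 CCID50/well and 30000 cells/well were incubated with varied compound concentrations for 5 days at 37 °C, 5% CO2. MTT viability gave IC50, the concentration giving 50% infection versus the drug-free control.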

[2] = system: Human immunodeficiency virus 1; experiment: Antiviral activity against HIV1 HXB2 harboring Y181C mutant reverse transcriptase infected in human MT4 cells after 5 days by MTT assay; type: functional, organism-based; conditions: Human immunodeficiency virus 1, HXB2, MT4, 120 h; summary of the method: as §1
[3] = Selectivity index, ratio of CC50 for human MT4 cells to IC50 for HIV-1 LAI harboring wild type reverse transcriptase infected in human MT4 cells; type: functional
Summary of the method: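 Cytotoxicity was measured in mock-infected MT4 cultures (30000 cells/well) given the same compound concentration range, run in parallel with the infected cultures for 5 days at 37 °C, 5% CO2, with MTT viability. CC50 was the concentration reducing viability by 50% versus the drug-free control. SI was CC50 divided by IC50 against HIV-1 LAI.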

[4] = system: Human immunodeficiency virus 1; experiment: Antiviral activity against HIV1 HXB2 harboring Y188L mutant reverse transcriptase infected in human MT4 cells after 5 days by MTT assay; type: functional, organism-based; conditions: Human immunodeficiency virus 1, HXB2, MT4, 120 h; summary of the method: as §1
[5] = system: Human immunodeficiency virus 1; experiment: Antiviral activity against HIV-1 LAI harboring wild type reverse transcriptase infected in human MT4 cells after 5 days by MTT assay; type: functional, organism-based; conditions: Human immunodeficiency virus 1, LAI, MT4, 120 h
Summary of the method: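 MT4 cells were kept in RPMI 1640 with 10% fetal calf serum and antibiotics at 37 °C, 5% CO2. A range of compound concentrations was incubated with HIV-1 LAI at 200 CCID50/well and 30000 MT4 cells/well for 5 days at 37 °C. Cell viability was read by MTT, and IC50 was the concentration giving 50% infection versus the drug-free control.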

Row | SMILES | IC50 [1] [nM] | IC50 [2] [nM] | Ratio CC50/IC50 [3] | IC50 [4] [nM] | IC50 [5] [nM]
1 | Cc1cc(C)cc(Oc2c(CSCc3cccc(C#N)c3)c(C)[nH]c(=O)c2I)c1 | 1.58 | 6.3 | 19953 | 794 | 3.16
2 | Cc1cc(C)cc(Oc2c(CN3CC=CC3)c(C)[nH]c(=O)c2I)c1 | 7.94 | 50.1 | 15848 | 125 | 3.98
3 | CCOCc1c(C)[nH]c(=O)c(I)c1Sc1cc(C)cc(C)c1 | 1.25 | 31.6 | 50119 | 251 | 1.99
4 | Cc1cc(C)cc(Oc2c(CO)c(C)[nH]c(=O)c2I)c1 | 158 | 158 | >19953 | 3160 | 5
5 | Cc1cc(C)cc(Oc2c(CN3CCCC(C(N)=O)C3)c(C)[nH]c(=O)c2I)c1 (configuration not stated) |  |  | >10000 |  | 10
6 | Cc1cc(C)cc(Oc2c(COCCO)c(C)[nH]c(=O)c2I)c1 | 39.8 | 31.6 | >50119 | 501 | 1.99
7 | Cc1cc(C)cc(Oc2c(COCc3ccsc3)c(C)[nH]c(=O)c2I)c1 | 25.1 | 25.1 | >19953 | 100 | 5
8 | Cc1cc(C)cc(Oc2c(CN3CCCC(C#N)C3)c(C)[nH]c(=O)c2I)c1 (configuration not stated) | 6.3 | 31.6 | 19953 | 199 | 3.98
9 | CCOCc1c(C)[nH]c(=O)c(I)c1Oc1cc(C)cc(C)c1 | 6.3 | 6.3 | >158489 | 125 | 0.63
10 | COCCOCc1c(C)[nH]c(=O)c(I)c1Oc1cc(C)cc(C)c1 | 50.1 | 10 | >63096 | 158 | 1.58
11 | Cc1cc(C)cc(Oc2c(CSCc3cccs3)c(C)[nH]c(=O)c2I)c1 | 1 | 19.9 | >39811 | 39.8 | 2.51
12 | Cc1cc(C)cc(Oc2c(Cn3ncc4ccccc43)c(C)[nH]c(=O)c2I)c1 |  |  | >3981 |  | 7.9
13 | Cc1cc(C)cc(Oc2c(Cn3ccnn3)c(C)[nH]c(=O)c2I)c1 | 7.94 | 31.6 | >39810 | 79.4 | 2.51
14 | Cc1cc(C)cc(Oc2c(Cn3ccnc3Br)c(C)[nH]c(=O)c2I)c1 |  |  | >3981 |  | 7.9
15 | Cc1cc(C)cc(Sc2c(Cn3ccnc3)c(C)[nH]c(=O)c2I)c1 | 0.79 | 7.9 | 15849 | 50.1 | 1.25
16 | Cc1cc(C)cc(Sc2c(Cn3nc(C)nc3C)c(C)[nH]c(=O)c2I)c1 | 31.6 | 39.8 | >31623 | 158 | 3.16
17 | Cc1cc(C)cc(Sc2c(Cn3cnc(C)n3)c(C)[nH]c(=O)c2I)c1 | 1.99 | 15.8 | >125893 | 100 | 0.79
18 | CNC(=O)CSCc1c(C)[nH]c(=O)c(I)c1Sc1cc(C)cc(C)c1 | 3.98 | 39.8 | >63096 | 794 | 1.58
19 | Cc1cc(C)cc(Sc2c(Cn3ncnc3C)c(C)[nH]c(=O)c2I)c1 | 15.8 | 31.6 | >12589 | 316 | 1.99
20 | CCOC(=O)CC1CN(Cc2c(C)[nH]c(=O)c(I)c2Sc2cc(C)cc(C)c2)CCO1 (configuration not stated) | 0.62 | 25.1 | 25119 | 50 | 2.51
21 | Cc1cc(C)cc(Sc2c(CN(C)CCC#N)c(C)[nH]c(=O)c2I)c1 | 6.3 | 63 | >31623 | 1000 | 2.51
22 | Cc1cc(C)cc(Sc2c(CN3CCN(C(=O)c4ccco4)CC3)c(C)[nH]c(=O)c2I)c1 |  |  | 398 |  | 10
23 | Cc1cc(C)cc(Sc2c(CNC=O)c(C)[nH]c(=O)c2I)c1 | 1.25 | 31.6 | >79433 | 199 | 1.25
24 | Cc1cc(C)cc(Sc2c(Cn3cccc3)c(C)[nH]c(=O)c2I)c1 | 1 | 31.6 | 19953 | 158 | 2.51

Row | SMILES | IC50 [1] [nM] | IC50 [2] [nM] | Ratio CC50/IC50 [3] | IC50 [4] [nM] | IC50 [5] [nM]
25 | Cc1cc(C)cc(Sc2c(Cn3nc(-c4ccco4)nc3C)c(C)[nH]c(=O)c2I)c1 | 12.5 | 31.6 | >50119 | 31.6 | 1.99
26 | Cc1cc(C)cc(Sc2c(CSCCc3cnccn3)c(C)[nH]c(=O)c2I)c1 | 5.01 | 31.6 | >39811 | 199 | 1.99
27 | COCC1CN(Cc2c(C)[nH]c(=O)c(I)c2Sc2cc(C)cc(C)c2)CCO1 (configuration not stated) | 1 | 25.1 | >50119 | 125 | 1.25
28 | Cc1cc(C)cc(Sc2c(CN3CCOC(CCO)C3)c(C)[nH]c(=O)c2I)c1 (configuration not stated) | 1.58 | 31.6 | 31623 | 199 | 1.58
29 | Cc1cc(C)cc(Sc2c(Cc3ccc[nH]3)c(C)[nH]c(=O)c2I)c1 | 0.5 | 10 | >25119 | 50.1 | 3.98
30 | COC1CCN(Cc2c(C)[nH]c(=O)c(I)c2Sc2cc(C)cc(C)c2)CC1 | 12.5 | 199 | 10000 | 2000 | 3.98
31 | Cc1cc(C)cc(Sc2c(Cn3cccc3C#N)c(C)[nH]c(=O)c2I)c1 |  |  | >31623 |  | 1
32 | Cc1cc(C)cc(Sc2c(Cn3cnc(C)c3C#N)c(C)[nH]c(=O)c2I)c1 | 1.25 | 31.6 | >79433 | 100 | 1.25
33 | Cc1cc(C)cc(Sc2c(CN3CCOCC3)c(C)[nH]c(=O)c2I)c1 | 1.25 | 31.6 | 7943 | 158 | 1.25
34 | Cc1cc(C)cc(Sc2c(CN3CCOC(CC#N)C3)c(C)[nH]c(=O)c2I)c1 (configuration not stated) | 1 | 25.1 | 25119 | 100 | 1.58
35 | CCOC(=O)CSCc1c(C)[nH]c(=O)c(I)c1Oc1cc(C)cc(C)c1 |  |  | >10000 |  | 10
36 | Cc1cc(C)cc(Oc2c(Cn3cnc(C)n3)c(C)[nH]c(=O)c2I)c1 | 15.8 | 31.6 | >25118 | 125 | 3.98
37 | CNC(=O)CSCc1c(C)[nH]c(=O)c(I)c1Oc1cc(C)cc(C)c1 | 3.98 | 19.9 | >60096 | 158 | 1.58
38 | Cc1cc(C)cc(Oc2c(CSC(C)C)c(C)[nH]c(=O)c2I)c1 | 12.5 | 39.8 | >19953 | 316 | 5
39 | Cc1cc(C)cc(Oc2c(CN(C)Cc3ccco3)c(C)[nH]c(=O)c2I)c1 | 31.6 | 39.8 | 12589 | 251 | 5.01
40 | Cc1cc(C)cc(Oc2c(Cn3cncn3)c(C)[nH]c(=O)c2I)c1 | 3.98 | 10 | >50118 | 100 | 1.99
41 | Cc1cc(C)cc(Sc2c(CN)c(C)[nH]c(=O)c2I)c1 | 158 | 794 |  | > 10000 | 19.9
42 | Cc1cc(C)cc(Sc2c(Cn3ccnc3C#N)c(C)[nH]c(=O)c2I)c1 |  |  | >31623 |  | 1
43 | Cc1cc(C)cc(Sc2c(Cn3cncn3)c(C)[nH]c(=O)c2I)c1 | 1 | 7.94 | >25119 | 125 | 1
44 | CCSCc1c(C)[nH]c(=O)c(I)c1Sc1cc(C)cc(C)c1 | 5.01 | 31.6 | >15849 | 630 | 3.16
45 | Cc1cc(C)cc(Sc2c(Cn3ccnn3)c(C)[nH]c(=O)c2I)c1 | 1 | 10 | >50119 | 50.1 | 1.99
46 | COCCC1CN(Cc2c(C)[nH]c(=O)c(I)c2Sc2cc(C)cc(C)c2)CCO1 (configuration not stated) | 5.01 | 63 | 12589 | 398 | 3.98
47 | Cc1cc(C)cc(Sc2c(CN3CCOC(CN(C)C)C3)c(C)[nH]c(=O)c2I)c1 (configuration not stated) |  | 158 | >5012 | 1000 | 5.01

Source: ChEMBL document CHEMBL1154778, “Synthesis and biological evaluation of C-5 methyl substituted 4-arylthio and 4-aryloxy-3-Iodopyridin-2(1H)-one type anti-HIV agents” (J Med Chem, 2009)
